4 compounds from ChEMBL document CHEMBL1143400, “A diarylquinoline drug active on the ATP synthase of Mycobacterium tuberculosis” (Science, 2005) can be followed below.

SMILES strings stand for the structures. A value given as a limit tells only on which side of the number the result lay.

The test system of data set [1] is Mycobacterium tuberculosis. Briefly: Antimycobacterial activity against Mycobacterium tuberculosis H37Rv infected Swiss mouse assessed as spleen weight at 75 mg/kg 5 times weekly for 4 weeks. In kind it is functional.
Data set [2] concerns Mycobacterium tuberculosis. Put plainly: Antimycobacterial activity against Mycobacterium tuberculosis H37Rv infected Swiss mouse assessed as reduction of bacterial count in spleen at 75 mg/kg 5 times weekly for 4 weeks. In kind it is functional. The procedure, abridged:
(§1)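 Nonestablished infection model in mice. Oral dosing began the day after inoculation, given 5 times per week for 4 weeks; one 12.5 mg/kg group was dosed once weekly. Mice were killed on day 28 and lung and spleen CFU counted, with untreated controls taken at day 1. Means ± SD; pairwise comparisons by Bonferroni's method.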

The subject of data set [3] is Mycobacterium tuberculosis. Briefly: Antimycobacterial activity against Mycobacterium tuberculosis H37Rv infected Swiss mouse assessed as reduction of bacterial count in lungs at 75 mg/kg 5 times weekly for 4 weeks. The format is functional. In outline: as §1
Data set [4] relates to Mycobacterium tuberculosis. Briefly: Antimycobacterial activity against Mycobacterium tuberculosis H37Rv infected Swiss mouse assessed as reduction of bacterial count in spleen at 100 mg/kg 5 times weekly for 4 weeks. The format is functional. In outline:
as §1

Data set [5] has as its system Mycobacterium tuberculosis. Briefly: Antimycobacterial activity against Mycobacterium tuberculosis H37Rv infected Swiss mouse assessed as reduction of bacterial count in spleen at 50 mg/kg 5 times weekly for 4 weeks. The format is functional. In outline: as §1
Data set [6] concerns Mycobacterium tuberculosis. Put plainly: Antimycobacterial activity against Mycobacterium tuberculosis H37Rv infected Swiss mouse assessed as reduction of bacterial count in lungs at 100 mg/kg 5 times weekly for 4 weeks. The format is functional. In outline:
as §1

For data set [7], the system named is Mycobacterium tuberculosis. Put plainly: Antimycobacterial activity against Mycobacterium tuberculosis H37Rv infected Swiss mouse assessed as reduction of bacterial count in lungs at 50 mg/kg 5 times weekly for 4 weeks. The format is functional. The procedure, abridged:
as §1

The subject of data set [8] is Mycobacterium tuberculosis. Put plainly: Antimycobacterial activity against Mycobacterium tuberculosis H37Rv infected Swiss mouse assessed as spleen weight at 50 mg/kg 5 times weekly for 4 weeks. The format is functional.
In data set [9] the test system is Mycobacterium tuberculosis. Put plainly: Antimycobacterial activity against Mycobacterium tuberculosis H37Rv infected Swiss mouse assessed as spleen weight at 100 mg/kg 5 times weekly for 4 weeks. In kind it is functional.
Data set [10] concerns Mus musculus. Put plainly: Toxicity in Mycobacterium tuberculosis H37Rv infected Swiss mouse at 25 mg/kg 5 times weekly for 4 weeks. In kind it is organism-based. Set-up: dose 25 mg/kg. As to conditions: in vivo, 672 h.
Data set [11] concerns Mus musculus. Briefly: Toxicity in Mycobacterium tuberculosis H37Rv infected Swiss mouse at 12.5 mg/kg 5 times weekly for 4 weeks. As to conditions: in vivo, 672 h. Set-up: dose 12.5 mg/kg. The format is organism-based.
The test system of data set [12] is Mus musculus. Briefly: Toxicity in Mycobacterium tuberculosis H37Rv infected Swiss mouse at 50 mg/kg 5 times weekly for 4 weeks. In kind it is organism-based. Set-up: dose 50 mg/kg. Conditions: in vivo, 672 h.
Data set [13] concerns Mus musculus. Put plainly: Toxicity in Mycobacterium tuberculosis H37Rv infected Swiss mouse at 100 mg/kg 5 times weekly for 4 weeks. Set-up: dose 100 mg/kg. As to conditions: in vivo, 672 h. The format is organism-based.
The test system of data set [14] is Mus musculus. Briefly: Toxicity in Mycobacterium tuberculosis H37Rv infected Swiss mouse at 75 mg/kg 5 times weekly for 4 weeks. The format is organism-based. Set-up: dose 75 mg/kg. As to conditions: in vivo, 672 h.
Data set [15] concerns Mycobacterium tuberculosis. Briefly: Antimycobacterial activity against Mycobacterium tuberculosis H37Rv infected Swiss mouse assessed as reduction of bacterial count in spleen at 25 mg/kg 5 times weekly for 4 weeks. In kind it is functional. The procedure, abridged: as §1
Data set [16] has as its system Mycobacterium tuberculosis. Put plainly: Antimycobacterial activity against Mycobacterium tuberculosis H37Rv infected Swiss mouse assessed as reduction of bacterial count in lungs at 25 mg/kg 5 times weekly for 4 weeks. The format is functional. In outline:
as §1

The subject of data set [17] is Mycobacterium tuberculosis. Briefly: Antimycobacterial activity against Mycobacterium tuberculosis H37Rv infected Swiss mouse assessed as spleen weight at 25 mg/kg 5 times weekly for 4 weeks. In kind it is functional.
A further data set relates to Plasma. Briefly: Drug level in human plasma. The format is ADME, cell-free.
For data set [18], the system named is Mycobacterium tuberculosis. Briefly: Antimycobacterial activity against Mycobacterium tuberculosis H37Rv infected Swiss mouse assessed as spleen weight at 10 mg/kg after 12 days infection weekly 5 times for 1 month. The format is functional.
Data set [19] relates to Mycobacterium tuberculosis. Briefly: Antimycobacterial activity against Mycobacterium tuberculosis H37Rv infected Swiss mouse assessed as reduction of bacterial count in lungs at 10 mg/kg after 12 days of infection weekly 5 times for 8 weeks. In kind it is functional. In outline:
(§2)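 Established infection model in mice. Treatment started 12 to 14 days after inoculation, given 5 times per week. Mice were killed on day 12 just before treatment, on day 42 (1 month of therapy) and on day 70 (2 months), and lung CFU counted. Means ± SD; pairwise comparisons by Bonferroni's method.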

The subject of data set [20] is Mycobacterium tuberculosis. Put plainly: Antimycobacterial activity against Mycobacterium tuberculosis H37Rv infected Swiss mouse assessed as reduction of bacterial count in lungs at 10 mg/kg after 12 days infection weekly 5 times for 1 month. The format is functional. In outline: as §2
The subject of data set [21] is Mycobacterium tuberculosis. Put plainly: Antimycobacterial activity against Mycobacterium tuberculosis H37Rv infected Swiss mouse assessed as spleen weight at 10 mg/kg after 12 days of infection weekly 5 times for 8 weeks. In kind it is functional.
Data set [22] has as its system Mycobacterium tuberculosis. Put plainly: Antimycobacterial activity against Mycobacterium tuberculosis H37Rv infected Swiss mouse assessed as reduction of bacterial count in spleen at 10 mg/kg after 12 days infection weekly 5 times for 1 month. The format is functional.

As for `COc1nc2ccc(Br)cc2cc1[C@@H](c1ccccc1)[C@@](O)(CCN(C)C)c1cccc(F)c1`, the Activity in data set [1] is 197 mg; in data set [8] it was 278 mg; in data set [9], 206 mg. For the same compound, the log10cfu was 4.04 in data set [2]; 4.32 in data set [3]; 3.63 in data set [4]; 4.68 in data set [5]; 3.63 in data set [6]; 5.2 in data set [7].
As for `COc1nc2ccc(Br)cc2cc1[C@@H](c1ccccc1)[C@@](O)(CCN(C)C)c1ccccc1`, the Activity in [1] was 390 mg; with Mus musculus [10], “Non-toxic”; in the data set on Mus musculus [11] it was “Non-toxic”; with Mus musculus [12] it was “Non-toxic”; with Mus musculus [13], “Non-toxic”; with Mus musculus [14], “Non-toxic”. Besides, the Activity in data set [8] turned out to be 410 mg; in [9], 424 mg. The log10cfu in data set [2] was 5.72; in [3], 6.03; in data set [4] it was 5.68; in data set [5] it was 5.78; in data set [6], 6.1; in [7], 6.4.
Turning to `NNC(=O)c1ccncc1` [ISONIAZID], the log10cfu in data set [15] was found to be 3.05 mg; in [16], 1.75 mg. The Activity in [17] was found to be 185 mg.
In the case of `CO[C@H]1/C=C/O[C@@]2(C)Oc3c(C)c(O)c4c(O)c(c(/C=N/N5CCN(C)CC5)c(O)c4c3C2=O)NC(=O)/C(C)=C\C=C\[C@H](C)[C@H](O)[C@@H](C)[C@@H](O)[C@@H](C)[C@H](OC(C)=O)[C@@H]1C` [RIFAMPIN], the Drug uptake in the data set with Plasma is below 0.001 µg/mL. Moreover, the Activity in data set [18] was 466 mg; in [21] it was 391 mg. Moreover, the log10cfu in [19] was determined as 1.89; in data set [20], 4.05; in [22] it was 4.72.
